Test results reported in publication PMC8842743 (Journal of Alzheimer's Disease Reports, 2022).

Assays:
[1] = Clinical single-dose plasma pharmacokinetics; type: in vivo, human; settings: for Cmax / AUC (0∞) / t1/2 / CLR: geometric mean (CV%); for tmax: median (range)
Method in brief: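 Healthy subjects received single oral doses of placebo or 0.1 mg (n = 3 per group), or 0.4, 1.6, 5, 15 or 45 mg (n = 8 per group). Plasma was sampled immediately pre-dose and up to 120 h post-dose. Reported parameters were Cmax, tmax, terminal t1/2, AUC0–∞, clearance and apparent volume of distribution.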

[2] = Dog plasma protein binding; type: in vitro ADME; settings: equilibrium dialysis of dog plasma
Method in brief: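 Fraction unbound was determined in vitro by equilibrium dialysis of mouse brain homogenate or dog plasma. Unbound concentrations were derived by multiplying the total measured concentrations by this fraction unbound.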

- Renal clearance ([1]; healthy subjects, across dose levels): approximately 1 L/h
- Apparent oral clearance ([1]; healthy subjects, across dose levels except 15 mg): approximately 26 L/h
- terminal t1/2 ([1]; healthy subjects, single oral doses, plasma): approximately 20 h
- Cmax ([1]; single dose 0.1 mg, n = 3): 0.169 (50) ng/mL
- tmax ([1]; single dose 0.1 mg): 3.08 (3.00–6.00) h
- Cmax ([1]; single dose 0.4 mg, n = 8): 0.486 (81) ng/mL
- tmax ([1]; single dose 0.4 mg): 3.55 (3.00–8.00) h
- Cmax ([1]; single dose 1.6 mg, n = 8): 2.89 (70) ng/mL
- AUC (0∞) ([1]; single dose 1.6 mg): 60.6 (49) ng·h/mL
- t1/2 ([1]; single dose 1.6 mg): 23.0 (21) h
- tmax ([1]; single dose 1.6 mg): 3.00 (3.00–4.00) h
- Cmax ([1]; single dose 5 mg, n = 8): 7.91 (56) ng/mL
- AUC (0∞) ([1]; single dose 5 mg): 197 (38) ng·h/mL
- CLR ([1]; single dose 5 mg): 1.09 (64) L/h
- t1/2 ([1]; single dose 5 mg): 19.8 (42) h
- tmax ([1]; single dose 5 mg): 4.03 (2.90–24.12) h
- Cmax ([1]; single dose 15 mg, n = 8): 21.3 (77) ng/mL
- AUC (0∞) ([1]; single dose 15 mg): 393 (84) ng·h/mL
- CLR ([1]; single dose 15 mg): 0.829 (37) L/h
- t1/2 ([1]; single dose 15 mg): 19.5 (25) h
- tmax ([1]; single dose 15 mg): 3.01 (1.98–4.00) h
- Cmax ([1]; single dose 45 mg, n = 8): 92.5 (47) ng/mL
- AUC (0∞) ([1]; single dose 45 mg): 1680 (34) ng·h/mL
- CLR ([1]; single dose 45 mg): 1.03 (53) L/h
- t1/2 ([1]; single dose 45 mg): 21.5 (19) h
- tmax ([1]; single dose 45 mg): 2.54 (2.00–4.07) h
- dog plasma free fraction [2]: 0.009
SMILES: COc1cnc(C(=O)Nc2ccc(F)c([C@]34CN(c5ncc(F)cn5)C[C@H]3CSC(N)=N4)c2)cn1 [LY3202626]
